S100A4 MyoIIA = inhibitors of S100A4-myosin IIA peptide binding, primary screen, biochemical, fluorescence polarization, TAMRA-MyoIIA peptide; AID 652163, 2013; inhibition, % at 10.7 µM; 360,000 compounds, 0.14% hits; Protein S100-A4 (Homo sapiens), P26447;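 active = mean inhibition of at least 70% across replicates, with every replicate also reaching that level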
Target sequence (P26447 whole entry, looked up): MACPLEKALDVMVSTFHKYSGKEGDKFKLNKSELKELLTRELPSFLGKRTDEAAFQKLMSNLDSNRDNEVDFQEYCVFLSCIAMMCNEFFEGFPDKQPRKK
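System – human S100A4 monomer protein, biochemical binding assay · Buffer or medium – Calcium-containing HEPES buffer, pH 7.2 · Timing – 5 min between mix addition and reading · Also added – TAMRA-labelled myosin IIA heavy-chain peptide probe, 5 nM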
rRNA inh HTS = reduced GFP signal of wild-type E. coli, primary screen, bacterial rRNA inhibitor project, GFP/RFP fluorescence, OD600, single point; E. coli WT GFP vs humanized-ribosome RFP mutants, 24 h; stronger effect = lower value; DMSO median 0, no signal -100; GFP signal change (wild-type ribosome), % (test concentration not listed); 350,000 compounds, 1.6% hits;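 active = significant combined selectivity score with lowered wild-type GFP, culture density cut under 30%, mutant RFP and density less affected; inactive = any of these conditions unmet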
PGC1a acetyl inh = inhibitors of PGC1a acetylation signal, primary screen, cell-based, U2OS, AlphaScreen, inhibitor mode. AlphaScreen anti-acetyl-lysine; with virally co-expressed GCN5 acetyltransferase. 350,000 compounds, 0.17% hits. inhibition, % at 15.6 µM. AID 651687, 2012;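 active = every replicate shows inhibition of at least 40%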;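 note: 0% = neutral control wells and 100% = positive control wells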
Statin myotox sup = suppressors of statin myotoxicity in C2C12 myotubes, primary screen, cell-based, single point, plate reader | C2C12 myotubes + simvastatin, ATP luminescence, 48 h; scaled: DMSO 0, geranylgeraniol control 100 | rescue of ATP level, % at 7.49 µM | 330,000 compounds, 0.78% hits;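 active = mean ATP rescue above about 67%, or every replicate alone reaching that limit, limit read from the data, passing the limit was not always enough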;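 note: myotubes were challenged with 10 µM simvastatin during compound exposure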
Cneo AK release = Cryptococcus neoformans cell lysis inducers, primary screen, AK release luminescence, single concentration | C. neoformans lysis, adenylate kinase release luminescence, 4 h; normalised: neutral wells 0, clomiphene wells 100 | lysis activity, % at 15 µM | 360,000 compounds, 0.2% hits;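 active = mean lysis activity across replicates of at least 80%, whatever share of replicates individually reach that level; inactive = mean lysis activity below 80%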
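Test system: log-phase Cryptococcus neoformans yeast cells. Input: 5 × 10^6 yeast cells/mL. Medium: fresh YPD growth medium. Doses: single dose. Incubation: static 4 h at 37 °C with compound, 1 h detection. Measured by: luminescent adenylate kinase detection reagent. Read-out: signal increase indicating cell lysis. Benchmarks: Clomiphene.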
SIRT5 inh = SIRT5 desuccinylase inhibitors, primary screen, biochemical, fluorescence imaging, single point, set 5; NAD-dependent protein deacylase sirtuin-5, mitochondrial (Homo sapiens), Q9NXA8; Purified SirT5, succinyl-peptide AMC, trypsin-coupled fluorescence; inhibition, % at 15 µM; 330,000 compounds, 1.1% hits; in the data active = inhibition above about 15%
Target sequence (Q9NXA8 whole entry, looked up): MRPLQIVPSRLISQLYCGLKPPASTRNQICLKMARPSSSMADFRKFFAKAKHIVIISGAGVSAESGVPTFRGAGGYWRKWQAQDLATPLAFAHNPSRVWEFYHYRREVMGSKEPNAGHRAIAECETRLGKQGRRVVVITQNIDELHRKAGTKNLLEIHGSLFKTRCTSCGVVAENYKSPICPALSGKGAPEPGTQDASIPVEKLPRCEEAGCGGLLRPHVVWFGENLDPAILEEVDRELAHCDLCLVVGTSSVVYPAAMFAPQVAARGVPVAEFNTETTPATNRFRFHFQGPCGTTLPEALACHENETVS
* hit, by the source's call; . = no result given. Rows were chosen to be rich in hits. Some 3% of all compounds tested hit in one or more screens of this group.

SMILES	S100A4 MyoIIA	rRNA inh HTS	PGC1a acetyl inh	Statin myotox sup	Cneo AK release	SIRT5 inh
CCCCn1cnc2c(SCCc3ccccc3)nc(N)nc21	-3	.	1	99*	-3	6
CCOC(=O)C(C)n1nc(/C=C/c2ccccc2)ccc1=O (stereo not drawn)	.	.	-1	118*	-5	.
CC1(C)Cc2ccccc2-c2nc(NCCCO)[nH]c(=O)c21	-6	-43*	-15	14	-2	-33
CC(C)C#Cc1ccc2c(c1)O[C@@H](CN(C)C)[C@@H](C)CN([C@@H](C)CO)S2(=O)=O	-2	2	-9	7	55	3
O=C(C[C@H]1C[C@H]2c3cc(NC(=O)C4CCOCC4)ccc3O[C@H]2[C@H](CO)O1)NCc1ccccc1	27	2	14	1	-8	9
CN(C)c1ccc(N=Nc2cccc(F)c2)cc1	0	7	.	20	-4	0
ONC=Nc1cccc2nonc12	.	.	3	146*	1	.
COCC#Cc1cnc2c(c1)C(=O)N([C@@H](C)CO)C[C@H](C)[C@H](CN(C)C(=O)c1cccc(F)c1)O2	-16	1	4	-8	-5	-9
O=C(C[C@H]1C[C@@H]2c3cc(NC(=O)c4ccc5c(c4)OCO5)ccc3O[C@@H]2[C@@H](CO)O1)NCc1ccc(Cl)cc1	3	-12	-7	14	-2	7
Cc1ccc(C(=O)NC(=C(Cl)Cl)S(=O)(=O)c2ccc(Cl)cc2)cc1	-3	-24*	.	.	.	0
O=C(CSc1ccc(-c2ccccc2)nn1)N1CCN(c2ccccc2)CC1	-6	8	-2	.	1	18*
CCOc1cc(C(=O)Nc2cccc3ncccc23)cc(OCC)c1OCC	-3	-4	-9	107*	-1	-1
C[C@@H]1CCCCO[C@H](CN(C)C(=O)Cc2ccccc2)[C@@H](C)CN([C@H](C)CO)C(=O)c2cc(NC(=O)Cc3ccccc3)ccc2O1	0	0	-3	-64	-3	0
CCCNC(=O)N(C)C[C@H]1Oc2cc(C#Cc3ccccn3)ccc2S(=O)(=O)N([C@@H](C)CO)C[C@H]1C	6	-5	10	.	0	-3
C[C@H](CO)N1C[C@H](C)[C@@H](CN(C)S(=O)(=O)c2ccc(Cl)cc2)Oc2ccc(NC(=O)C3CCCCC3)cc2CC1=O	-20	0	0	11	70	10
O=C(Nc1ccc(Cl)c(Cl)c1)N[C@@H]1CC[C@H](CCn2cc(C3CCCC3)nn2)O[C@@H]1CO	2	-60	.	.	.	5
N#C[C@@H]1[C@@H](c2ccccc2C2=CCCCC2)[C@H](CO)N1C(=O)C1CCOCC1	15	-3	4	.	.	-3
NC(=O)C1CCN(CC(=O)Nc2ccccc2Sc2ccc(Cl)cc2)CC1	-5	-47	.	.	2	-5
Cc1nnn(-c2nonc2N)c1C(=O)NNC(=O)c1ccc(Cl)c(Cl)c1	-14	-26*	-6	.	.	.
Cc1cc(C)nc(-n2nc(C)c3c(C(F)(F)F)cc(=O)[nH]c32)n1	-1	17	3	.	-1	-1
O=C(Nc1nnc(-c2cccs2)o1)c1ccco1	-4	8	1	69*	-1	.
CCOC(=O)Cn1c(=N)n(CCOc2cccc(C)c2)c2ccccc21	.	.	4	.	-1	.

From PubChem BioAssay
